# According to ChEMBL document CHEMBL1641579, “Synthesis and biological evaluation of 7-substituted-1-(3-bromophenylamino)isoquinoline-4-carbonitriles as inhibitors of myosin light chain kinase and epidermal growth factor receptor” (Bioorg Med Chem, 2011):
# pIC50, pKi: −log10 of the molar value. Active and inactive are the calls of the source. The calls are words filed in the database; no cut-off is given here.
# Legend:
# [1] = molecular target: T1, Myosin light chain kinase, smooth muscle (Homo sapiens, UniProt Q15746); assay: Inhibition of MLCK by HTRF assay
# T1 sequence (Q15746 whole entry): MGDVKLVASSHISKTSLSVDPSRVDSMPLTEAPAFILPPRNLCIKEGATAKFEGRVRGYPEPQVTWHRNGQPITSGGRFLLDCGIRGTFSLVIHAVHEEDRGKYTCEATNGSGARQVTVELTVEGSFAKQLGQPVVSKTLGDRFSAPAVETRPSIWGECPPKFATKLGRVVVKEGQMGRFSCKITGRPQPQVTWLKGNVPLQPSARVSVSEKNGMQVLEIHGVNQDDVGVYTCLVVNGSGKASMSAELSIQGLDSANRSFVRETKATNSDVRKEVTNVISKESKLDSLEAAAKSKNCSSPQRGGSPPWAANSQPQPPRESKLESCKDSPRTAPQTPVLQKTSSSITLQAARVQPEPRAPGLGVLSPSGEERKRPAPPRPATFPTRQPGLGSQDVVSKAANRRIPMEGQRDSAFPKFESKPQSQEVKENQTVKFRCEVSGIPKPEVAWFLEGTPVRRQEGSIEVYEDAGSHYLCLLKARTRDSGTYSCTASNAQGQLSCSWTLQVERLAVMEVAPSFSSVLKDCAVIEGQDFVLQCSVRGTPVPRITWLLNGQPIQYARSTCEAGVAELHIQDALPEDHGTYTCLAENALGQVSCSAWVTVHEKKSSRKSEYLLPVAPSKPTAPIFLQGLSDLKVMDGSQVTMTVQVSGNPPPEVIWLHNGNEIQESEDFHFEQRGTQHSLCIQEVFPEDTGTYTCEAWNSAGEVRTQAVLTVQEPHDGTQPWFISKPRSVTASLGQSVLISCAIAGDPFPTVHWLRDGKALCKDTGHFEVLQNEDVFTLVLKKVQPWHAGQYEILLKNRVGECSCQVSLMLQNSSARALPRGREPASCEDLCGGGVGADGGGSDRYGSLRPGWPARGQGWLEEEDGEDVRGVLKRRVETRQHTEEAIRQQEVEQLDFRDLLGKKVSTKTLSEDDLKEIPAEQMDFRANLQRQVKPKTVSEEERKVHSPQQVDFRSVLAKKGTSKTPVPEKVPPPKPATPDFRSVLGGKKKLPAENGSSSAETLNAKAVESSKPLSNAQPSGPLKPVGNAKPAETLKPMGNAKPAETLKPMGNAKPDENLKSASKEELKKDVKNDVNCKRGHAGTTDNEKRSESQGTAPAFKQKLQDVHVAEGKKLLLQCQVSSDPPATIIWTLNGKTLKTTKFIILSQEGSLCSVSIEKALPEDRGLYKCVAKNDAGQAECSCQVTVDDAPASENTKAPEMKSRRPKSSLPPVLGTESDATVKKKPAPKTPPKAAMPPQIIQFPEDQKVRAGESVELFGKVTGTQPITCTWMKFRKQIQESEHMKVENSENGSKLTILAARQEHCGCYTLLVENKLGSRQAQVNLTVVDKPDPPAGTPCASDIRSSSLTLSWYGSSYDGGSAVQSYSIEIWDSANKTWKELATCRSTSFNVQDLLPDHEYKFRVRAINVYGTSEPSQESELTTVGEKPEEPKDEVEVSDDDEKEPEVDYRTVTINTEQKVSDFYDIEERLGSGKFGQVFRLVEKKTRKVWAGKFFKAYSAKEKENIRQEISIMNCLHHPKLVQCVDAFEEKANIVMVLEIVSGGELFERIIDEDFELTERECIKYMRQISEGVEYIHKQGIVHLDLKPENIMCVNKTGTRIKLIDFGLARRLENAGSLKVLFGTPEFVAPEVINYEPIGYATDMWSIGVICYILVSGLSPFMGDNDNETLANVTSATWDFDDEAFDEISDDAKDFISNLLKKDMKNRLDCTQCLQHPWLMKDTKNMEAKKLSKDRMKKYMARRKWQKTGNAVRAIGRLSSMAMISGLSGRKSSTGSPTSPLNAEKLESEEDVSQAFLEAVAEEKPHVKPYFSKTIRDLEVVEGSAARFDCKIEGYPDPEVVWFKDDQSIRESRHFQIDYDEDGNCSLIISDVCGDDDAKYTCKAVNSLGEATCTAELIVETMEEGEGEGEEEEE
# [2] = molecular target: T2, Epidermal growth factor receptor (Homo sapiens, UniProt P00533); assay: Inhibition of EGFR by HTRF assay
# T2 sequence (P00533 whole entry): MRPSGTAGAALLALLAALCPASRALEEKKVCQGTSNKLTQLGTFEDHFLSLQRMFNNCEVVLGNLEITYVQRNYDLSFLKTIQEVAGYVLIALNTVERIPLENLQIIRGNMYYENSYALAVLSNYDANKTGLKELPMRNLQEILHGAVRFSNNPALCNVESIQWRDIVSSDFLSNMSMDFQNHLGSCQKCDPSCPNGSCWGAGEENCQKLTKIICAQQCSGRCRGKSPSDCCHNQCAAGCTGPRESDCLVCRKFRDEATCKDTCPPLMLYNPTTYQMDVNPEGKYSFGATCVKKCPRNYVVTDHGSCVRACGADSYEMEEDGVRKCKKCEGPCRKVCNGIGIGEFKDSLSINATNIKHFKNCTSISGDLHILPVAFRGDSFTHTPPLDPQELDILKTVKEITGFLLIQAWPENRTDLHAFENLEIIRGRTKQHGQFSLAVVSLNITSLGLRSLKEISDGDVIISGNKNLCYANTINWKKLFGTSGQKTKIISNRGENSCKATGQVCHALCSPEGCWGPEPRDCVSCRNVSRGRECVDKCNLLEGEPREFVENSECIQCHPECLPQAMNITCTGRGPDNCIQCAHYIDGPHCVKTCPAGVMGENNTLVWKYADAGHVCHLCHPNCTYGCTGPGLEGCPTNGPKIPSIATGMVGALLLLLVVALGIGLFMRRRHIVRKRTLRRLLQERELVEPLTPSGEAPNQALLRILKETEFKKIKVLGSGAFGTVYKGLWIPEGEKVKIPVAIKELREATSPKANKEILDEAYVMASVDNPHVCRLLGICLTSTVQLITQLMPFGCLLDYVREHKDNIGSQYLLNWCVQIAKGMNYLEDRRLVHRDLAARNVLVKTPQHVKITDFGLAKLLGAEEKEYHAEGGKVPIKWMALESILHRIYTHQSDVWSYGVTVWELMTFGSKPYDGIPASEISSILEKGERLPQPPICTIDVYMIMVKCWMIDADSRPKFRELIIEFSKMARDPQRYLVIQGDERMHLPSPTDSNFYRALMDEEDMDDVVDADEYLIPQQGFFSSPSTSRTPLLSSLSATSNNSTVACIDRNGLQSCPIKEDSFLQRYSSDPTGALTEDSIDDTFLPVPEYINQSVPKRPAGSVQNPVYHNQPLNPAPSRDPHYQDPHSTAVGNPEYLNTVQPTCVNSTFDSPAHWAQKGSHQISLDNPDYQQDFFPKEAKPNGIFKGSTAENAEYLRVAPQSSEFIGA
# [3] = molecular target: T1, Myosin light chain kinase, smooth muscle; assay: Inhibition of MLCK up to 40 uM by HTRF assay
# Procedure, shortened: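 HTRF activity assay with peptide substrate STK1 at 375 nM and ATP at its Km (18 µM), in the presence of Ca2+/calmodulin. Kinase and inhibitor preincubated 30 min, then ATP plus substrate added. Detection by Eu-cryptate anti-phospho-STK1 antibody and streptavidin-XL665, with the 665/620 nm FRET ratio read. Eight inhibitor concentrations, Hill 4-parameter fit. At least two independent runs, each in duplicate. NI means no inhibition up to 40 µM.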
# [4] = molecular target: T2, Epidermal growth factor receptor; assay: Inhibition of EGFR up to 40 uM by HTRF assay
Structure (SMILES),pIC50 [2],inhibition [3],further results
COC[C@H]1OC(=O)c2coc3c2[C@@]1(C)C1=C(C3=O)[C@@H]2CCC(=O)[C@@]2(C)C[C@H]1OC(C)=O [WORTMANNIN],–,–,pIC50 [1]: 6.77
O=S(=O)(c1cccc2c(I)cccc12)N1CCCNCC1,–,–,pKi [1]: 6.52
N#Cc1cnc(Nc2cccc(Br)c2)c2cc(NC(=O)c3ccco3)ccc12,4.25,inactive,–
CCC(=O)Nc1ccc2c(C#N)cnc(Nc3cccc(Br)c3)c2c1,4.68,inactive,–
CCOC(=O)Nc1ccc2c(C#N)cnc(Nc3cccc(Br)c3)c2c1,4.89,inactive,–
N#Cc1cnc(Nc2cccc(Br)c2)c2cc(NC(=O)CCN3CCOCC3)ccc12,5.16,inactive,–
NCCCCCCNS(=O)(=O)c1cccc2c(Cl)cccc12,–,–,pKi [1]: 3.96
N#Cc1cnc(Nc2cccc(Br)c2)c2cc(NC(=O)c3ccoc3)ccc12,4.34,inactive,–
N#Cc1cnc(Nc2cccc(Br)c2)c2cc(NC(=O)c3cc4ccccc4[nH]3)ccc12,–,inactive,inhibition [4]: inactive
N#Cc1cnc(Nc2cccc(Br)c2)c2cc(NC(=O)[C@@H]3CCC(=O)N3)ccc12,5.66,inactive,–
O=S(=O)(c1cccc2cnccc12)N1CCCNCC1 [FASUDIL],–,–,pIC50 [1]: 4.67; pKi [1]: 4.44
